Assay results taken from ChEMBL document CHEMBL1154215, “Constituents of the leaves of Magnolia ovata” (2009).
Active and inactive are the calls of the source. The calls are words filed in the database; no cut-off is given here.

Tests used:
Assay type in all cases: functional
[1] = tested on: Radical scavenging activity; assay: Antioxidant activity assessed as DPPH radical scavenging activity
Summary of the method: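 DPPH (250 μM in MeOH) added to methanolic compound solutions, seven serial […] dilutions giving a final range of 100 to 1.6 μg mL⁻¹. Quercetin and Trolox served as positive controls. Triplicate assays. SC₅₀ is the concentration (μg mL⁻¹) scavenging 50% of DPPH radicals, reported as mean (%RSD).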

[2] = tested on: Candida dubliniensis; assay: Antimicrobial activity against Candida dubliniensis ATCC 778157 by broth microdilution method
Summary of the method: (§1)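 Broth microdilution in 96-well plates; compounds tested from 10 to 1000 μg/mL. MIC is the lowest concentration giving complete inhibition of the strain. Positive controls were bacitracine (0.2 UI mL⁻¹) and ketoconazole (100.0 μg mL⁻¹). Negative control was DMSO–sterile water (5:95, v/v). Run in duplicate per microorganism and repeated three times.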

[3] = tested on: Staphylococcus aureus; assay: Antimicrobial activity against Staphylococcus aureus ATCC 14458 by broth microdilution method; summary of the method: as §1
[4] = tested on: Candida tropicalis; assay: Antimicrobial activity against Candida tropicalis ATCC 157 by broth microdilution method; summary of the method: as §1
[5] = tested on: Nakaseomyces glabratus; assay: Antimicrobial activity against Candida glabrata ATCC 30070 by broth microdilution method; summary of the method: as §1
[6] = tested on: Staphylococcus epidermidis; assay: Antimicrobial activity against Staphylococcus epidermidis ATCC 12228 by broth microdilution method; summary of the method: as §1
[7] = tested on: Pseudomonas aeruginosa; assay: Antimicrobial activity against Pseudomonas aeruginosa ATCC 15442 by broth microdilution method; summary of the method: as §1
[8] = tested on: Escherichia coli; assay: Antimicrobial activity against Escherichia coli ATCC 10799 by broth microdilution method; summary of the method: as §1

Row | Compound | SC50 [1] | MIC [2] | Activity [1] | MIC [3] | MIC [4] | MIC [5] | MIC [6] | MIC [7] | MIC [8]
1 | Cc1c(C)c2c(c(C)c1O)CCC(C)(C(=O)O)O2 (stereo unspecified) | 2.2 µg/mL |  |  |  |  |  |  |  | 
2 | O=c1c(O)c(-c2ccc(O)c(O)c2)oc2cc(O)cc(O)c12 | 13 µg/mL |  |  |  |  |  |  |  | 
3 | C[C@H]([C@H](C)Cc1ccc2c(c1)OCO2)[C@H](O)c1ccc2c(c1)OCO2 (relative stereo) [MAGNOVATIN A] |  | > 100 µg/mL | inactive | > 100 µg/mL | > 100 µg/mL | > 100 µg/mL | > 100 µg/mL | > 100 µg/mL | > 100 µg/mL
4 | C/C=C/c1cc(OC)c2c(c1)[C@@H](C)[C@H](c1ccc(OC)c(OC)c1)O2 [ACUMINATIN] |  | > 100 µg/mL | inactive | > 100 µg/mL | > 100 µg/mL | > 100 µg/mL | > 100 µg/mL | > 100 µg/mL | > 100 µg/mL
5 | C/C=C/c1cc(OC)c2c(c1)[C@@H](C)[C@H](c1ccc(O)c(OC)c1)O2 [LICARINE A] | 56.1 µg/mL | > 100 µg/mL |  | > 100 µg/mL | > 100 µg/mL | > 100 µg/mL | > 100 µg/mL | > 100 µg/mL | > 100 µg/mL
